Measurements: ChEMBL document CHEMBL3120154, “2-[N-Alkyl(R-phenyl)-aminomethyl]-3-phenyl-7-trifluoromethylquinoxalines as anticancer agents inhibitors of folate enzymes” (Eur J Med Chem, 2014)

Legend:
Format in all cases: functional
U-251 = assay: Cytotoxicity against human U251 cells at 10^-6 M after 48 hrs by SRB assay; settings: U-251, 48 h, read-out: GI
HOP-92 = assay: Cytotoxicity against human HOP92 cells at 10^-5 M after 48 hrs by SRB assay; settings: HOP-92, 48 h, read-out: GI
Procedure, shortened: (§1)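 Run by NCI on its 60-line human tumor cell panel, after a three-cell-line prescreen. Cells were exposed to drug for 48 h over a 5-log range: 100, 10, 1, 0.1 and 0.01 micromolar. Growth was estimated by sulforhodamine B (SRB) protein staining. Percent growth inhibition (I%) was recorded at each concentration relative to untreated control cells.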

RPMI-8226 = assay: Cytotoxicity against human RPMI8226 cells at 10^-5 M after 48 hrs by SRB assay; settings: RPMI-8226, 48 h, read-out: GI
Procedure, shortened: (§2)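 Second-stage screen in the 60-cell-line human tumor panel at NCI, over a 5-log range (100, 10, 1, 0.1, 0.01 micromolar). Cells were exposed to drug for 48 h and growth was estimated with a sulforhodamine B protein stain. The value is percent growth inhibition at each concentration.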

ACHN [1] = assay: Cytotoxicity against human ACHN cells at 10^-6 M after 48 hrs by SRB assay; settings: read-out: GI; procedure, shortened: as §1
PC-3 = assay: Cytotoxicity against human PC3 cells at 10^-5 M after 48 hrs by SRB assay; settings: PC-3, 48 h, read-out: GI; procedure, shortened: as §2
COLO 205 = assay: Cytotoxicity against human COLO205 cells at 10^-5 M after 48 hrs by SRB assay; settings: COLO 205, 48 h, read-out: GI; procedure, shortened: as §1
NCI/ADR-RES = assay: Cytotoxicity against human NCI/ADR-RES cells at 10^-6 M after 48 hrs by SRB assay; settings: read-out: GI
Procedure, shortened: (§3)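 Run in the NCI 60-cell-line screen after a three-line prescreen. Cells got a 48 h drug exposure; viability/growth was estimated with the sulforhodamine B protein assay. Growth inhibition (I%) was recorded at 100, 10, 1, 0.1 and 0.01 micromolar. Percent growth is relative to untreated control cells, and negative values indicate cell kill.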

NCI-H322M = assay: Cytotoxicity against human NCI-H322M cells at 10^-6 M after 48 hrs by SRB assay; settings: read-out: GI; procedure, shortened: as §3
HL-60(TB) = assay: Cytotoxicity against human HL-60(TB) cells at 10^-5 M after 48 hrs by SRB assay; settings: HL-60, 48 h, read-out: GI
Procedure, shortened: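 NCI 60-human-tumour-cell-line screen run over a 5-log dose range (100, 10, 1, 0.1 and 0.01 µM). Cells were exposed to drug for 48 h. Growth was estimated by sulforhodamine B protein staining. Values are percent growth inhibition at each concentration, relative to untreated control cells.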

MOLT-4 = assay: Cytotoxicity against human MOLT4 cells at 10^-6 M after 48 hrs by SRB assay; settings: MOLT-4, 48 h, read-out: GI; procedure, shortened: as §3
786-0 = assay: Cytotoxicity against human 786-0 cells at 10^-6 M after 48 hrs by SRB assay; settings: 786-0, 48 h, read-out: GI; procedure, shortened: as §1
SK-MEL-2 [2] = assay: Cytotoxicity against human SK-MEL-2 cells at 10^-5 M after 48 hrs by SRB assay; settings: SK-MEL-2, 48 h, read-out: GI; procedure, shortened: as §2
NCI-H226 = assay: Cytotoxicity against human NCI-H226 cells at 10^-6 M after 48 hrs by SRB assay; settings: NCI-H226, 48 h, read-out: GI; procedure, shortened: as §3
SK-MEL-5 = assay: Cytotoxicity against human SK-MEL-5 cells at 10^-5 M after 48 hrs by SRB assay; settings: SK-MEL-5, 48 h, read-out: GI; procedure, shortened: as §2
RXF 393 = assay: Cytotoxicity against human RXF393 cells at 10^-6 M after 48 hrs by SRB assay; settings: RXF 393, 48 h, read-out: GI; procedure, shortened: as §2
KM12 = assay: Cytotoxicity against human KM12 cells at 10^-6 M after 48 hrs by SRB assay; settings: KM12, 48 h, read-out: GI; procedure, shortened: as §3
[3] = Cytotoxicity against human OVCAR5 cells at 10^-6 M after 48 hrs by SRB assay; settings: OVCAR-5, 48 h, read-out: GI; procedure, shortened: as §2
MDA-MB-435 = assay: Cytotoxicity against human MDA-MB-435 cells at 10^-5 M after 48 hrs by SRB assay; settings: MDA-MB-435, 48 h, read-out: GI; procedure, shortened: as §3
LOX IMVI = assay: Cytotoxicity against human LOXIMVI cells at 10^-6 M after 48 hrs by SRB assay; settings: read-out: GI; procedure, shortened: as §3
CAKI-1 = assay: Cytotoxicity against human Caki1 cells at 10^-5 M after 48 hrs by SRB assay; settings: CAKI-1, 48 h, read-out: GI; procedure, shortened: as §1
NCI-H522 [4] = assay: Cytotoxicity against human NCI-H522 cells at 10^-6 M after 48 hrs by SRB assay; settings: NCI-H522, 48 h, read-out: GI; procedure, shortened: as §3
ACHN [5] = assay: Cytotoxicity against human ACHN cells at 10^-5 M after 48 hrs by SRB assay; settings: read-out: GI; procedure, shortened: as §1
[6] = Cytotoxicity against human UACC257 cells at 10^-6 M after 48 hrs by SRB assay; settings: UACC-257, 48 h, read-out: GI
SF-539 = assay: Cytotoxicity against human SF539 cells at 10^-5 M after 48 hrs by SRB assay; settings: SF-539, 48 h, read-out: GI; procedure, shortened: as §2
MCF7 = assay: Cytotoxicity against human MCF7 cells at 10^-6 M after 48 hrs by SRB assay; settings: MCF7, 48 h, read-out: GI; procedure, shortened: as §3
[7] = Cytotoxicity against human Hs578T cells at 10^-6 M after 48 hrs by SRB assay; settings: Hs-578T, read-out: GI; procedure, shortened: as §1
[8] = Cytotoxicity against human Hs578T cells at 10^-5 M after 48 hrs by SRB assay; settings: Hs-578T, read-out: GI; procedure, shortened: as §1
NCI-H522 [9] = assay: Cytotoxicity against human NCI-H522 cells at 10^-5 M after 48 hrs by SRB assay; settings: NCI-H522, 48 h, read-out: GI; procedure, shortened: as §3
NCI-H460 [10] = assay: Cytotoxicity against human NCI-H460 cells at 10^-6 M after 48 hrs by SRB assay; settings: NCI-H460, 48 h, read-out: GI; procedure, shortened: as §3
NCI-H460 [11] = assay: Cytotoxicity against human NCI-H460 cells at 10^-5 M after 48 hrs by SRB assay; settings: NCI-H460, 48 h, read-out: GI; procedure, shortened: as §3
TK-10 = assay: Cytotoxicity against human TK10 cells at 10^-5 M after 48 hrs by SRB assay; settings: TK-10, 48 h, read-out: GI
UACC-62 = assay: Cytotoxicity against human UACC62 cells at 10^-6 M after 48 hrs by SRB assay; settings: UACC-62, 48 h, read-out: GI
HCT-116 = assay: Cytotoxicity against human HCT116 cells at 10^-5 M after 48 hrs by SRB assay; settings: HCT-116, 48 h, read-out: GI; procedure, shortened: as §1
SK-MEL-2 [12] = assay: Cytotoxicity against human SK-MEL-2 cells at 10^-6 M after 48 hrs by SRB assay; settings: SK-MEL-2, 48 h, read-out: GI; procedure, shortened: as §2
HT-29 = assay: Cytotoxicity against human HT-29 cells at 10^-6 M after 48 hrs by SRB assay; settings: HT-29, 48 h, read-out: GI; procedure, shortened: as §1

SMILES	inhibition of growth at 1 µM (U-251)	inhibition of growth at 10 µM (HOP-92)	inhibition of growth at 10 µM (RPMI-8226)	inhibition of growth at 1 µM (ACHN [1])	inhibition of growth at 10 µM (PC-3)	inhibition of growth at 10 µM (COLO 205)	inhibition of growth at 1 µM (NCI/ADR-RES)	inhibition of growth at 1 µM (NCI-H322M)	inhibition of growth at 10 µM (HL-60(TB))	inhibition of growth at 1 µM (MOLT-4)	inhibition of growth at 1 µM (786-0)	inhibition of growth at 10 µM (SK-MEL-2 [2])	inhibition of growth at 1 µM (NCI-H226)	inhibition of growth at 10 µM (SK-MEL-5)	inhibition of growth at 1 µM (RXF 393)	inhibition of growth at 1 µM (KM12)	inhibition of growth at 1 µM [3]	inhibition of growth at 10 µM (MDA-MB-435)	inhibition of growth at 1 µM (LOX IMVI)	inhibition of growth at 10 µM (CAKI-1)	other results
CCN(Cc1nc2cc(C(F)(F)F)ccc2nc1-c1ccccc1)c1ccc(OC)c(OC)c1	< 40%	21%	97%	< 40%	56%	< 40%	< 40%	< 40%	83%	< 40%	< 40%	15%	17%	17%	57%	< 40%	< 40%	14%	< 40%	29%	inhibition of growth at 1 µM (NCI-H522 [4]): < 40%; inhibition of growth at 10 µM (ACHN [5]): 25%; inhibition of growth at 1 µM [6]: 104%; inhibition of growth at 10 µM (SF-539): 18%; inhibition of growth at 1 µM (MCF7): < 40%; inhibition of growth at 1 µM [7]: < 40%; inhibition of growth at 10 µM [8]: 43%; inhibition of growth at 10 µM (NCI-H522 [9]): 28%; inhibition of growth at 1 µM (NCI-H460 [10]): < 40%; inhibition of growth at 10 µM (NCI-H460 [11]): 25%; inhibition of growth at 10 µM (TK-10): < 40%; inhibition of growth at 1 µM (UACC-62): < 40%; inhibition of growth at 10 µM (HCT-116): 43%; inhibition of growth at 1 µM (SK-MEL-2 [12]): < 40%; inhibition of growth at 1 µM (HT-29): < 40%
C#CCN(Cc1nc2cc(C(F)(F)F)ccc2nc1-c1ccccc1)c1ccc(C)cc1	< 40%	< 40%	< 40%	< 40%	< 40%	164%	109%	< 40%	85%	67%	< 40%	72%	< 40%	99%	< 40%	< 40%	< 40%	147%	< 40%	82%	inhibition of growth at 1 µM (NCI-H522 [4]): 49%; inhibition of growth at 10 µM (ACHN [5]): 95%; inhibition of growth at 1 µM [6]: < 40%; inhibition of growth at 10 µM (SF-539): 49%; inhibition of growth at 1 µM (MCF7): 64%; inhibition of growth at 1 µM [7]: < 40%; inhibition of growth at 10 µM [8]: 88%; inhibition of growth at 10 µM (NCI-H522 [9]): 76%; inhibition of growth at 1 µM (NCI-H460 [10]): 62%; inhibition of growth at 10 µM (NCI-H460 [11]): 75%; inhibition of growth at 10 µM (TK-10): 54%; inhibition of growth at 1 µM (UACC-62): < 40%; inhibition of growth at 10 µM (HCT-116): 79%; inhibition of growth at 1 µM (SK-MEL-2 [12]): 41%; inhibition of growth at 1 µM (HT-29): < 40%
